This passage reports EC50, CC50 and selectivity ratio results from ChEMBL document CHEMBL3351523 (Bioorg Med Chem, 2014).

Bounds are passed on as bounds.

The test system of series [1] is Human immunodeficiency virus 1. As to the kind of experiment: Antiviral activity against HIV1 infected in human MT4 cells assessed as inhibition of virus-induced cytopathogenicity after 4 days by MTT assay. Type of series: functional, organism-based. The note with it: Human immunodeficiency virus 1, MT4, 96 h. In a few lines: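 MT-4 cells (1 × 10^4/well in RPMI) were infected acutely with HIV-1 IIIB, 100 CCID50 (m.o.i. 0.01), with serial dilutions from 100 µM, 1:5. After 4 days at 37 °C, protection from virus-induced cytopathogenicity was read by MTT. EC50 came from linear regression against untreated controls.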
For orientation: Cytopathic effects are the visible damage that an infection or toxin causes in cultured cells.

In a further series the test system is Reovirus sp. As to the kind of experiment: Antiviral activity against Reovirus type-1 infected in BHK21 cells assessed as inhibition of virus-induced cytopathogenicity after 3 to 4 days by MTT assay. Type of series: functional, organism-based. The note with it: BHK-21.
In series [2] the test system is Vesicular stomatitis virus. As to the kind of experiment: Antiviral activity against Vesicular stomatitis virus infected in african green monkey Vero 76 cells assessed as reduction in plaque number after 2 days by plaque reduction assay. Type of series: functional, organism-based. The note with it: 48 h. (Plaques are areas of infected cells; plaque reduction assays count them against a control.)

Series [3] is described as follows: Cytotoxicity against mock-infected MDBK cells after 48 to 96 hrs by MTT assay. Type of series: cell-based, Bos taurus. The note with it: cattle. In a few lines:
(§1)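 Mock-infected MDBK (6 × 10^5 cells/mL; MEM-E, 10% horse serum, 1 mM pyruvate) or BHK (1 × 10^6 cells/mL; MEM-E, 10% FBS) cells were incubated at 37 °C, 5% CO2 with serial dilutions from 100 µM, 1:5. Viability by MTT after 48–96 h. CC50 from linear regression against untreated controls.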
On the technique in general: Tetrazolium dyes change colour on reduction, which living cells bring about.

The test system of another series is Vaccinia virus. As to the kind of experiment: Antiviral activity against Vaccinia Virus infected in african green monkey Vero 76 cells assessed as reduction in plaque number after 3 days by plaque reduction assay. Type of series: functional, organism-based. The note with it: Orthopoxvirus vaccinia, 72 h.
The subject of the next series is Coxsackievirus B5. As to the kind of experiment: Antiviral activity against Coxsackievirus B5 infected in african green monkey Vero 76 cells assessed as reduction in plaque number after 3 days by plaque reduction assay. Type of series: functional, organism-based. The note with it: Enterovirus B, 72 h.
The test system of series [4] is Bovine viral diarrhea virus 1. As to the kind of experiment: Antiviral activity against Bovine viral diarrhea virus infected in MDBK cells assessed as inhibition of virus-induced cytopathogenicity after 3 to 4 days by MTT assay. The settings on record: Bovine viral diarrhea virus isolates and strains. Type of series: functional, organism-based.
In another series the test system is Yellow fever virus. As to the kind of experiment: Antiviral activity against Yellow fever virus infected in BHK21 cells assessed as inhibition of virus-induced cytopathogenicity after 3 to 4 days by MTT assay. Type of series: functional, organism-based. The note with it: BHK-21.
The subject of series [5] is Respiratory syncytial virus. As to the kind of experiment: Antiviral activity against Respiratory syncytial virus infected in african green monkey Vero 76 cells assessed as reduction in plaque number after 5 days by plaque reduction assay. The settings on record: human respiratory syncytial virus, 120 h. Type of series: functional, organism-based.
Series [6] can be described thus: Cytotoxicity against mock-infected human MT4 cells after 96 hrs by MTT assay. Type of series: cell-based. In a few lines:
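Exponentially growing MT-4 cells were seeded at 1 × 10^5 cells/mL in RPMI-1640 with 10% FBS and held at 37 °C, 5% CO2 with serial compound dilutions. Viability was read by MTT after 96 h. CC50 from linear regression against untreated controls.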

A short description of series [7]: Cytotoxicity against mock-infected african green monkey Vero 76 cells after 48 to 96 hrs by MTT assay. The settings on record: chlorocebus sabaeus, mock-infected Vero 76 cells. Type of series: cell-based.
The nature of series [8]: Selectivity index, ratio of CC50 for african green monkey Vero 76 cells to EC50 for Coxsackievirus B5. Type of series: toxicity, cell-based. The note with it: read-out: Ratio CC50/EC50. In a few lines:
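Mock-infected Vero-76 cells were tested in parallel on the same 24-well plates as the plaque assays (seeding 4 × 10^5 cells/mL, D-MEM with FBS), with serial compound dilutions at 37 °C, 5% CO2. Viability was read after 48–96 h by crystal violet staining. CC50 by linear regression; selectivity index = Vero-76 CC50/EC50 for CVB-5 or RSV.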

A short description of series [9]: Cytotoxicity against mock-infected BHK21 cells after 48 to 96 hrs by MTT assay. Type of series: functional. The settings on record: Mesocricetus auratus, BHK-21. An outline of the steps:
as §1

In a further series the test system is Human alphaherpesvirus 1. The series is described as follows: Antiviral activity against HSV1 infected in african green monkey Vero 76 cells assessed as reduction in plaque number after 3 days by plaque reduction assay. Type of series: functional, organism-based. The note with it: Human alphaherpesvirus 1, Vero, 72 h.
The next series relates to Poliovirus 1. The series is described as follows: Antiviral activity against Poliovirus type 1 Sabin strain infected in african green monkey Vero 76 cells assessed as reduction in plaque number after 2 days by plaque reduction assay. Type of series: functional, organism-based. The settings on record: Enterovirus C, 48 h.

Broadly, the EC50 is the concentration giving half of the maximal effect. As usually defined, the CC50 is the concentration giving 50% cytotoxicity. For the compound `c1ccc(-n2c(C[C@@H]3CCCN4CCCC[C@H]34)nc3ccccc32)cc1`, the EC50 in series [1] was greater than 100 µM; with Reovirus sp. it was greater than 100 µM; in series [2], greater than 100 µM; in the series with Vaccinia virus, greater than 100 µM; in the series on Coxsackievirus B5, 49 µM; in series [4] it was 89 µM. In addition, the half-maximal effective concentration (EC50) (in the series on Yellow fever virus; in series [5]; in the series with Human alphaherpesvirus 1; with Poliovirus 1) was greater than 100 µM in each case. In addition, the results for the CC50 in series [3], in series [7] and in series [9] were greater than 100 µM, greater than 100 µM and 30 µM, respectively. This compound registered a 50% cytotoxic concentration (CC50) at 96 h in series [6] of 33 µM. Moreover, in series [8], the selectivity ratio was greater than 2.04.
On to `c1ccc2[nH]c(CC3CCCC3)nc2c1`, for which the EC50 in [1] is greater than 100 µM; in the series with Reovirus sp. it was greater than 100 µM; in series [2], greater than 100 µM; in the series with Vaccinia virus, greater than 100 µM; with Coxsackievirus B5, 21 µM; in [4], greater than 100 µM. Besides, the EC50 (with Yellow fever virus; in series [5]; in the series on Human alphaherpesvirus 1; in the series on Poliovirus 1) was greater than 100 µM each time. Also, the CC50 in [3], in [7] and in series [9] was greater than 100 µM in each case. The compound also displayed a CC50 at 96 h in series [6] greater than 100 µM. Besides, the selectivity ratio in series [8] is greater than 4.76.
In the case of `CCN(CC)CCCn1c(Cc2ccc(Cl)c(Cl)c2)nc2cc(C(F)(F)F)ccc21`, the EC50 in series [1] was greater than 100 µM; in the series with Reovirus sp., greater than 100 µM; in series [2], greater than 100 µM; in the series on Vaccinia virus, greater than 100 µM; in the series on Coxsackievirus B5 it was 17 µM; in [4], greater than 100 µM. Besides, the EC50 with Yellow fever virus is greater than 100 µM; in [5], greater than 100 µM; in the series on Human alphaherpesvirus 1, greater than 100 µM; in the series with Poliovirus 1 it was 63 µM. The CC50 in [3] was 26 µM; in series [7], greater than 100 µM; in series [9], greater than 100 µM. Moreover, the CC50 at 96 h in series [6] came out at 40 µM. Further, the selectivity ratio in [8] is greater than 5.88.
Take `FC(F)(F)c1ccc2c(c1)nc(-c1ccc(Cl)cc1)n2C[C@@H]1CCCN2CCCC[C@H]12`: the EC50 in series [1] was greater than 100 µM; with Reovirus sp., greater than 100 µM; in series [2] it was greater than 100 µM; in the series with Vaccinia virus, greater than 100 µM; in the series on Coxsackievirus B5, 14 µM; in [4], greater than 100 µM. Besides, the 50% effective concentration (EC50) (with Yellow fever virus; in series [5]; in the series on Human alphaherpesvirus 1; with Poliovirus 1) was greater than 100 µM each time. The CC50 in series [3] turned out to be 40 µM; in [7], 24 µM; in series [9], 75 µM. In [6], this compound registered a CC50 at 96 h of 24 µM. Besides, the selectivity ratio in series [8] was 1.71.
Consider `Clc1ccc(Cc2nc3cc(Cl)c(Cl)cc3n2C[C@@H]2CCCN3CCCC[C@H]23)cc1`, for which the EC50 in series [1] was greater than 100 µM; in the series with Reovirus sp. it was greater than 100 µM; in series [2] it was greater than 100 µM; with Vaccinia virus, greater than 100 µM; with Coxsackievirus B5, 28 µM; in series [4], greater than 100 µM. For the same compound, the EC50 (with Yellow fever virus; in [5]; in the series on Human alphaherpesvirus 1; in the series on Poliovirus 1) was greater than 100 µM each time. For the same compound, the CC50 was greater than 100 µM in series [3], greater than 100 µM in series [7] and 30 µM in [9]. This compound yielded a CC50 at 96 h in [6] of 17 µM. In addition, the selectivity ratio in series [8] was greater than 3.57.
Regarding `Oc1ccc(-c2nc3cc(C(F)(F)F)ccc3n2C[C@@H]2CCCN3CCCC[C@H]23)cc1`, the 50% effective concentration (EC50) was greater than 100 µM in series [1]; 32 µM in the series on Reovirus sp.; greater than 100 µM in [2]; greater than 100 µM in the series with Vaccinia virus; 26 µM in the series with Coxsackievirus B5; greater than 100 µM in series [4]. Besides, the EC50 (in the series with Yellow fever virus; in series [5]; in the series on Human alphaherpesvirus 1; in the series on Poliovirus 1) was greater than 100 µM throughout. The CC50 in series [3] amounted to 48 µM; in series [7], 78 µM; in series [9], 60 µM. For the same compound, in series [6], the CC50 at 96 h stood at 21 µM. In addition, the selectivity ratio in series [8] worked out at 3.
On to `Clc1ccc2nc(-c3ccccc3)n([C@@H]3CCCN4CCCC[C@H]34)c2c1`, for which the EC50 in [1] was greater than 100 µM; in the series on Reovirus sp., greater than 100 µM; in series [2] it was greater than 100 µM; in the series with Vaccinia virus it was greater than 100 µM; with Coxsackievirus B5 it was 32 µM; in series [4] it was 40 µM. The EC50 (in the series with Yellow fever virus; in series [5]; in the series on Human alphaherpesvirus 1; with Poliovirus 1) was greater than 100 µM throughout. For the same compound, the CC50 in [3] is greater than 100 µM; in series [7], no less than 100 µM; in series [9], greater than 100 µM. This compound also came in with a CC50 at 96 h in series [6] greater than 100 µM. Besides, the selectivity ratio in series [8] is greater than 3.12.
Consider `C[C@@]1(O)[C@H](O)[C@@H](CO)O[C@H]1n1cnc2c(=O)[nH]c(N)nc21` [2'-B-METHYL-GUANOSINE], for which the EC50 in the series with Reovirus sp. is 2.4 µM; in [2], greater than 100 µM; in the series with Vaccinia virus it was greater than 100 µM; with Coxsackievirus B5, 20 µM; in the series with Yellow fever virus, greater than 100 µM; in [5], greater than 100 µM. For the same compound, the EC50 in the series on Human alphaherpesvirus 1 and in the series on Poliovirus 1 was greater than 100 µM throughout. Besides, the CC50 in [3] was greater than 100 µM; in [7], greater than 100 µM; in [9], 90 µM. The CC50 at 96 h in series [6] was greater than 100 µM. Besides, the selectivity ratio in series [8] was greater than 5.
As for `Clc1ccc2[nH]c(CCCC3NCC4CC3CN3CCCCC43)nc2c1` (stereo not given), the EC50 (in [1]; with Reovirus sp.; in series [2]; in the series with Vaccinia virus; with Coxsackievirus B5; in [4]) was greater than 100 µM each time. Also, the EC50 (with Yellow fever virus; in [5]; in the series on Human alphaherpesvirus 1; in the series on Poliovirus 1) was greater than 100 µM throughout. Further, the figures for the CC50 in series [3], in series [7] and in [9] were 56 µM, 59 µM and 18 µM, respectively. In series [6], it took 51 µM to reach half-maximal cytotoxicity (CC50 at 96 h).
In the case of `CC(CC(=O)O)n1c(Cc2ccc(Cl)cc2)nc2ccccc21` (stereo not given), the 50% effective concentration (EC50) (in series [1]; in the series with Reovirus sp.; in series [2]; in the series on Vaccinia virus; in the series with Coxsackievirus B5; in series [4]) was greater than 100 µM in each case. Besides, the concentration giving a half-maximal response (EC50) (in the series on Yellow fever virus; in series [5]; with Human alphaherpesvirus 1; in the series with Poliovirus 1) was greater than 100 µM throughout. Also, the CC50 in series [3], in series [7] and in series [9] was greater than 100 µM in each case. The compound also registered a CC50 at 96 h in series [6] greater than 100 µM.
For `FC(F)(F)c1ccc2c(c1)nc(-c1ccccc1)n2C[C@@H]1CCCN2CCCC[C@H]12`, the EC50 (in series [1]; in the series on Reovirus sp.; in series [2]; in the series with Vaccinia virus; in the series with Coxsackievirus B5; in series [4]) was greater than 100 µM throughout. Besides, the EC50 (in the series on Yellow fever virus; in series [5]; with Human alphaherpesvirus 1; in the series on Poliovirus 1) was greater than 100 µM throughout. In addition, the CC50 came out at 35 µM in series [3], 90 µM in series [7] and 75 µM in series [9]. The compound further came in with a CC50 at 96 h in series [6] of 46 µM.
